INS promoter inh: TRM-6 insulin promoter activity inhibition; AID 1273; inhibition, % at 2 µM; TRM-6 cells (human fetal islet line), insulin promoter-eGFP reporter, imaging; reporter expression induced with tamoxifen; 130,000 compounds, 0.9% hits;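 active = inhibition above the mean plus 3 SD, with well images judged a real hit on visual review, cut at about 60% in these data, passing the limit was not always enough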
Yeast lifespan up: extends the lifespan of yeast; S. cerevisiae growth with nicotinamide, OD615; deaD strain in restrictive glucose medium; inhibition of the nicotinamide effect, % at 10 µM; 130,000 compounds, 0.68% hits;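 active = inhibition above a set limit, placed 3 SD over the median of all compounds, cut at about 26% in these data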;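 note: 0% = nicotinamide-treated wells and 100% = cells grown without nicotinamide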
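Buffer or medium: CSMM-D glucose medium, restrictive; test system: modified budding yeast, DeaD strain; compound: single dose 10 µM compound, 0.25% DMSO; schedule: culture preincubation 4 h, compound exposure 48 h, both 30 °C; detection: optical density (absorbance) at 615 nm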
RAM network inh: inhibitors of the yeast RAM network | S. cerevisiae dse1pr::URA3 reporter, 5-FOA growth OD615, 2 d; analog-sensitive cbk1-as2 kinase mutant strain | inhibition, % at 50 µM | 190,000 compounds, 1.8% hits;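 active = inhibition above a set limit, 3 SD over mean compound inhibition, cut at about 8.4% in these data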;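 note: 0% = DMSO-only wells with no growth and 100% = 10 µM 1-NA-PP1 full growth; inhibition rescues growth on 5-FOA so higher OD means more RAM inhibition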
Yeast growth inh: reduces growth of yeast BB579 in restrictive medium | S. cerevisiae BB579 growth, OD615, 48 h | inhibition, % at 10 µM | 140,000 compounds, 0.51% hits | AID 804;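 active = inhibition above a set limit, 3 SD over the mean compound inhibition, cut at about 44% in these data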
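test system = yeast BB579 (DeaD) | buffer or medium = restrictive CSMM-D medium | doses = single compound dose of 10 µM, 0.25% DMSO final | times = 4 h preincubation and 48 h exposure at 30 °C | technique = culture absorbance at 615 nm | benchmarks = amphotericin B 10 µg/mL, positive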
Ins promoter up: MIN6 insulin promoter up-regulation | MIN6 insulin promoter-GFP reporter, high-content imaging; hits give high values | z-score at 5 µM | 190,000 compounds, 0.3% hits;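 active = z-score above 3 at 5 µM with at least 500 cells counted in the well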
Starred values were filed as active, the others as inactive; i = inactive; x = no result shown. Hits are enriched below; roughly 3.1% of the tested compounds scored in any of these assays.

SMILES	INS promoter inh	Yeast lifespan up	RAM network inh	Yeast growth inh	Ins promoter up
O=C(O)C1=C[C@H](c2csc3ccccc23)C[C@H](OCCCCO)O1	x	x	0.4	x	0.55
O=C(NN1C(=O)c2ccccc2C1=O)C1C2CCCCC21 (configuration not stated)	-16.7	40.9*	1.9	-18.1	-0.19
COCCCn1c(SCC(=O)N2CCc3ccccc32)nnc1-c1ccco1	6.2	x	8.6*	-1.2	0.23
C=CCN1C(=O)C(Cc2ccc(OCC)cc2)S/C1=N\N=C\c1cccs1 (configuration not stated)	39.3	29.6*	9.3*	-43.6	-0.4
COc1ccc2cc(C(=O)N/N=C/c3sc4ccccc4c3O)ccc2c1	-60.0	7.8	4.4	-62.2	x
N#Cc1ccccc1NC(=O)CSc1nnc(-c2ccccc2O)n1-c1ccccc1	35.0	-4.9	10.2*	-36.0	-0.38
Cc1cccc(CNc2ccc(C(CC(N)=O)NC(=O)c3cccc(Br)c3)cc2[N+](=O)[O-])c1 (configuration not stated)	x	x	x	x	0.34
O=S(=O)(Nc1nc2ccccc2s1)c1ccc(Cl)nc1	x	x	x	x	0.3
COc1ccc2nc(Cl)cc(Cl)c2c1	x	x	x	x	-0.28
COC(=O)Nc1ccc(S(=O)(=O)N2c3ccccc3CCC2C)cc1 (configuration not stated)	x	-7.8	1.0	-40.4	0.58
CCC(C(=O)OCC(=O)Nc1cc(Cl)ccc1Cl)c1ccccc1 (configuration not stated)	x	-5.8	3.4	-35.1	-0.04
COc1ccccc1-c1cc(C(F)(F)F)nc(S(=O)(=O)CCCC(=O)NC(C)C)n1	x	-10.4	4.3	-31.3	-0.19
O=C(CSc1nnc(-c2ccc3c(c2)OCO3)o1)Nc1ncc(Cl)cc1Cl	x	0.7	0.9	-31.3	0.11
CCOc1ccc(C(=O)SC2=NCCS2)cc1	x	52.5*	0.3	-47.9	-0.13
CC(=O)Nc1ccc(Sc2ccccc2C(=O)O)c(C(=O)O)c1	x	x	x	x	0.57
COC(=O)c1ccc(C(=O)OC)c(NC(=O)CSCc2ccccc2Br)c1	33.3	-7.6	10.9*	-14.4	-0.07
Cc1ccc(S(=O)(=O)c2ccc(C)cc2)cc1	19.4	57.8*	2.2	-17.1	0.57
CCCCN(C)S(=O)(=O)c1cc(Br)cc2c1N(C(=O)C1CC1)CC2	x	14.4	9.2*	-28.2	-1.28
CCS(=O)(=O)n1nc(-c2ccc(Cl)cc2)nc1SCc1ccccc1	-43.8	x	-1.6	74.7*	x
CCCC(C)NC(=O)COc1ccc(Sc2ccc(OCC(=O)NC(C)CCC)cc2)cc1 (configuration not stated)	-41.9	6.8	10.5*	-54.2	-0.56
Clc1ccc(CCNc2nc3ccccc3s2)cc1	-16.2	-26.9	2.1	67.7*	-0.27
CC(=O)NC12CC3CC(C1)CC(C(=O)Nc1nccs1)(C3)C2	x	-5.7	10.5*	-7.7	-0.36
COc1ccc(C(=O)N/C(=C\c2cccc3ccccc23)C(=O)NCCc2c[nH]c3ccccc23)cc1OC	-27.0	-2.8	8.8*	-76.0	x
C=CCN1C(=O)/C(=C\C=C2\N(C)c3ccccc3C2(C)C)SC1=S	i	-0.9	0.9	-37.5	x
CC(C)c1nnc(NC(=O)c2c(O)c3cccc4c3n(c2=O)CCC4)s1	x	40.5*	0.1	-32.8	-0.85
SMILES	INS promoter inh	Yeast lifespan up	RAM network inh	Yeast growth inh	Ins promoter up
Cc1ccc(S(=O)(=O)c2cccc(S(=O)(=O)N3CCOCC3)c2)cc1S(=O)(=O)N1CCOCC1	-24.3	-20.3	1.6	-12.9	0.17
COc1ccc(C(C)=O)cc1CSc1nnc(-c2ccc(Cl)cc2)n1-c1ccccc1	-23.1	6.6	5.5	-66.7	-0.71
O=C(Oc1ccc2c3c(c(=O)oc2c1)CCC3)c1ccco1	35.7	-12.4	3.7	-13.7	-0.25
CN1Cc2cc(C(=O)c3ccccc3O)cnc2NC1=O	37.8	-9.3	0.1	-14.6	-0.3
COc1ccc(/C=C2/C(=O)N(c3nc4ccccc4s3)N=C2CSc2ccc(Cl)cc2)cc1	7.1	6.8	6.4	-18.1	0.14
CCc1ccc(/C=C2/C(=O)N(CC)C(=S)N2C)s1	69.2*	4.1	2.5	-36.4	0.62
CC(=O)c1c(C)[nH]c(C(=O)OCc2ccccc2F)c1C	9.1	x	0.7	x	-0.7
Fc1ccc(-c2n[nH]c(=S)c3ccccc23)cc1	35.7	x	5.5	x	0.16
Cn1c(/C=C/c2ccc([N+](=O)[O-])o2)nc2ccccc2c1=O	5.1	2.9	0.4	81.9*	-2.31
CCOC(=O)C1CCN(C(=O)COc2ccc(S(=O)(=O)N3CCCC3)cc2C)CC1	-64.3	x	0.2	x	0.37
CN1C(=O)C(CC(=O)NCCc2ccccc2)N(NC(=O)c2ccc(Cl)cc2)C1=S (configuration not stated)	x	x	x	x	1.29
O=C(CSc1nc2ccccc2o1)NCc1ccc2c(c1)OCO2	x	-9.3	3.7	-23.2	0.63
CCC(=NCc1ccc(Cl)c(Cl)c1)c1nc(-c2ccco2)oc1O	-35.7	-6.0	10.6*	-43.2	-1.29
Cc1cc(-c2nc3ncccc3o2)ccc1NC(=S)NC(=O)C(C)C	x	x	3.8	x	-0.74
CCOC(=O)c1c(C)oc2c1cc(O)c1ccccc12	54.5	-7.2	0.3	-32.9	-0.22
O=C(Nc1ccccc1)C1=C[C@@H](C2CCCCC2)C[C@@H](OCCCCO)O1	x	x	4.7	x	-0.26
COc1ccccc1NC(=O)Cn1c(CCC(=O)O)ccc1-c1ccccc1	x	x	3.8	x	-1.14
CCOC(=O)Cn1c2ccc(F)cc2c2nc(C)sc21	31.2	x	0.5	x	3.68*
COc1cccc(OCCNc2cc(Cl)ccc2[N+](=O)[O-])c1	78.3*	-4.2	6.2	-8.9	-1.08
CC1=NN(c2ccccc2)C(=O)C1C(=O)c1ccccc1 (configuration not stated)	x	27.6*	-1.6	-31.9	-0.45
O=C(NCc1ccc(F)cc1)c1ccccc1OCc1ccccc1	-38.9	-3.9	10.4*	0.1	-0.87
Cc1ccc(S(=O)(=O)Oc2ccc(C)cc2/C=N/N=C2\NC(=O)C(C)S2)cc1 (configuration not stated)	79.0*	-2.3	1.7	-42.0	x
CC(=O)Nc1ccc(NC(=O)CSc2nnc3c4ccccc4n(C)c3n2)cc1	-18.2	x	8.5*	x	-0.75
Cc1c(Cl)c([N+](=O)[O-])nn1CCCC(=O)Nc1c(C)n(C)n(-c2ccccc2)c1=O	33.3	x	1.4	x	-0.61
Cc1cc(C)n(C(=O)c2ccc(NC(=O)CC(C)C)cc2)n1	74.2*	-16.5	0.3	-20.9	-0.16
SMILES	INS promoter inh	Yeast lifespan up	RAM network inh	Yeast growth inh	Ins promoter up
O=C(NCC(=O)N(c1ccccc1)C(C(=O)NC1CCCCC1)c1cccnc1)c1cccs1 (configuration not stated)	x	x	3.2	x	0.34
COc1ccc(/C=N/NC(N)=S)cc1OC(=O)c1cccc2ccccc12	-57.1	-8.6	4.6	-33.3	x
COC(=O)Cc1c(C)nc2nc(NCc3ccccc3OC)[nH]n2c1=O	37.1	-15.9	-0.7	-11.0	4.27*
CC1=NN(Cc2ccccc2)C(=O)C1C(c1ccc(Cl)cc1)C(C#N)C#N (configuration not stated)	x	40.8*	2.5	-27.0	-0.26
CC1CCCCN1C(=O)Nc1cccc(C(F)(F)F)c1 (configuration not stated)	-42.9	x	-0.4	x	0.05
O=C1NC(=Nc2ccccc2)S/C1=C/c1cccnc1	x	x	0.5	x	-0.76
CCCn1c(CNc2ccccc2O)nc2ccccc21	-327.3	3.7	-0.3	45.5*	-0.29

Bioassay records: PubChem BioAssay, several laboratories
